# Measurements: ChEMBL document CHEMBL4364260, “Discovery of Ziresovir as a Potent, Selective, and Orally Bioavailable Respiratory Syncytial Virus Fusion Protein Inhibitor” (J Med Chem, 2019)
# Calls of active or inactive are those of the source. The calls are words filed in the database; no cut-off is given here.
# What was measured:
# [1] = AUC (0 to 24 hrs) in CD-1 mouse lung at 10 mg/kg/day, po administered via gavage and measured up to 24 hrs by LC/MS/MS analysis; assay type: ADME, organism-based; design: dose 10 mg/kg/day, time < 24 hr, route oral
# [2] = AUC (0 to 24 hrs) in CD-1 mouse plasma at 10 mg/kg/day, po administered via gavage and measured up to 24 hrs by LC/MS/MS analysis; assay type: ADME, organism-based; design: dose 10 mg/kg/day, time < 24 hr, route oral
# [3] = Cytotoxicity against human Hep2 cells assessed as reduction in cell viability after 5 days by CCK-8 assay; assay type: cell-based; conditions: HEp-2 cells
# In short: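 Uninfected HEp-2 cells (6000/well) were incubated 5 days with serially diluted compound. Viability was read by CCK-8, and CC50 is the concentration toxic to 50% of cells.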
# [4] = Antiviral activity against Human respiratory syncytial virus A strain Long infected in human Hep2 cells assessed as reduction in virus induced cytopathic effect in presence of 40% FBS after 5 days by CCK-8 assay; assay type: functional, cell-based; conditions: HEp-2, 120 h
# In short: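 RSV Long CPE assay with 40% FBS in place of the standard 10%. HEp-2 cells at 6000/well were infected next day at MOI 0.02 and kept 5 days with serially diluted compound. CCK-8 viability gave the 50% effective concentration.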
# [5] = Half-life in Wistar-Han rat at 2 mg/kg, iv administered as single dose and measured up to 24 hrs by LC/MS/MS analysis; assay type: ADME, organism-based; conditions: in vivo
# In short: (§1)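 Male Wistar-Han rats, single dose, 2 mg/kg iv and 10 mg/kg po, run by standard procedures.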
# [6] = Volume of distribution at steady state in Wistar-Han rat at 2 mg/kg, iv or 10 mg/kg, po administered as single dose via gavage and measured up to 24 hrs by LC/MS/MS analysis; assay type: ADME, organism-based; conditions: in vivo, read-out: Vdss; in short: as §1
# [7] = Antiviral activity against Human respiratory syncytial virus B 821 clinical isolates infected in human Hep2 cells assessed as reduction in virus induced cytopathic effect in presence of 10% FBS after 5 days by CCK-8 assay; assay type: functional, cell-based; conditions: human respiratory syncytial virus, 821, HEp-2, 120 h
# In short: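 HEp-2 cells seeded at 6000/well and infected the next day at MOI 0.02, a dose that gives about 90% CPE by day 5. Serial compound dilutions were present throughout, in standard medium with 10% FBS. Viability was read by CCK-8 at day 5, and EC50 is the concentration that cuts CPE by 50%.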
# [8] = Half-life in CD-1 mouse plasma at 10 mg/kg/day, po administered via gavage and measured up to 24 hrs by LC/MS/MS analysis; assay type: ADME, organism-based
# [9] = Tmax in CD-1 mouse plasma at 10 mg/kg/day, po administered via gavage and measured up to 24 hrs by LC/MS/MS analysis; assay type: ADME, organism-based
# [10] = Tmax in CD-1 mouse lung at 10 mg/kg/day, po administered via gavage and measured up to 24 hrs by LC/MS/MS analysis; assay type: ADME, organism-based
# [11] = Cmax in CD-1 mouse lung at 10 mg/kg/day, po administered via gavage and measured up to 24 hrs by LC/MS/MS analysis; assay type: ADME, organism-based; design: dose 10 mg/kg/day, route oral
# [12] = test system: Fusion glycoprotein F0 (Human respiratory syncytial virus A (strain A2)), P03420 [D486N]; assay: Inhibition of Human respiratory syncytial virus Fusion protein D486N mutant expressed in Hep2 cells as reduction in virus induced cytopathic effect by CCK-8 assay; assay type: cell-based
# In short: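 HEp-2 cells were seeded at 6000/well and infected with plaque-purified RSV carrying the F-protein mutation (D486N or D489A) at MOI 0.04, with serially diluted compound. Viability was read by CCK-8 absorbance at 450 nm/650 nm, and EC50/EC90 were derived from protection against virus-induced cytopathic effect.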
# [13] = Clearance in CD-1 mouse at 5 mg/kg, iv or 50 mg/kg, po; assay type: ADME, organism-based; conditions: in vivo
# In short: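 Single-dose PK in CD-1 mice: 5 mg/kg iv, 50 mg/kg po. Dosed as a solution in 5% DMSO, 40% PEG400, 55% of 0.9% NaCl. Plasma CL, Vss, iv T1/2, AUC and F were derived.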
# [14] = Clearance in Beagle dog at 1 mg/kg, iv or 10 mg/kg, po; assay type: ADME, organism-based, Canis lupus familiaris; conditions: in vivo
# In short: (§2)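 Beagle dog single-dose PK at 1 mg/kg iv and 10 mg/kg po, dosed as a solution in 12.5% captisol in water. Plasma clearance, Vss, iv T1/2, AUC and F were reported.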
# [15] = Volume of distribution at steady state in cynomolgus monkey at 2 mg/kg, iv or 10 mg/kg, po; assay type: ADME, organism-based, Macaca fascicularis; conditions: in vivo, read-out: Vdss
# In short: (§3)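 Cynomolgus monkeys got single doses of 2 mg/kg iv and 10 mg/kg po as a solution in 12.5% captisol in water. Plasma CL, Vss, iv T1/2, AUC and oral F were derived.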
# [16] = Half-life in Beagle dog at 1 mg/kg, iv; assay type: ADME, organism-based, Canis lupus familiaris; conditions: in vivo; in short: as §2
# [17] = Half-life in cynomolgus monkey at 2 mg/kg, iv; assay type: ADME, organism-based, Macaca fascicularis; conditions: in vivo; in short: as §3
# [18] = AUC (0 to 24 hrs) in CD-1 mouse at 50 mg/kg, po; assay type: ADME, organism-based; design: dose 50 mg/kg, time < 24 hr, route oral; conditions: in vivo
# In short: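 Single-dose PK in mouse at 5 mg/kg iv or 50 mg/kg po, as a solution in 5% DMSO, 40% PEG400 and 55% 0.9% sodium chloride. Plasma AUC was taken from the oral arm, with CL, Vss, iv T1/2 and F also derived.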
# [19] = AUC (0 to 24 hrs) in Sprague-Dawley rat at 10 mg/kg, po; assay type: ADME, organism-based; design: dose 10 mg/kg, time < 24 hr, route oral; conditions: in vivo
# [20] = AUC (0 to 24 hrs) in cynomolgus monkey at 10 mg/kg, po; assay type: ADME, organism-based, Macaca fascicularis; design: dose 10 mg/kg, time < 24 hr, route oral; conditions: in vivo
# In short: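 Single-dose PK. Dog received 1 mg/kg iv or 10 mg/kg po, and cynomolgus monkey received 2 mg/kg iv or 10 mg/kg po. Both were given as a solution in 12.5% captisol in water. Plasma AUC was taken from the oral arm, with CL, Vss, iv T1/2 and F also derived.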
# [21] = Oral bioavailability in cynomolgus monkey at 10 mg/kg; assay type: ADME, organism-based, Macaca fascicularis; conditions: in vivo; in short: as §3
# [22] = target: Fusion glycoprotein F0 (human respiratory syncytial virus) (UniProt Q89535); assay: Inhibition of Human respiratory syncytial virus Fusion protein assessed as reduction in protein-induced syncytia formation at 0.1 uM after 3 days by microscopic method relative to control
# In short: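 Serially diluted compound was added to cells expressing RSV-F. Cell-cell fusion (syncytia) was scored by microscopy three days after compound addition.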
# [23] = Antiviral activity against Human respiratory syncytial virus A strain Long infected in BALB/c mouse assessed as log reduction in virus titer in lung at 12.5 mg/kg, po BID administered up to 8 hrs for 4 days relative to control; assay type: functional
# In short: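 Six-week-old female BALB/c mice, housed specific-pathogen-free, were anesthetized intraperitoneally with ketamine/xylazine and given RSV Long strain intranasally (5×10^5 PFU in 100 µL). Oral dosing was twice daily (0 h and 8 h) for 4 days, 12 mice per group. Mice were then euthanized with CO₂ and lungs harvested for viral titer, compared with vehicle.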
# [24] = test system: Enterovirus; assay: Antiviral activity against Rhinovirus infected in human Hep2 cells assessed as reduction in virus induced cytopathic effect after 5 days by CCK-8 assay; assay type: functional, organism-based
smiles,measurement,setting,value
Cc1ccc2nc(N3CCS(=O)(=O)c4ccccc4C3)nc(NCC3(N)COC3)c2c1 [ZIRESOVIR],AUC at 24 h,[1],72400 ng·h/mL
same,AUC at 24 h,[2],8380 ng·h/mL
same,CC50 at 120 h,[3],> 100 µM
same,EC50,[4],3 nM
same,EC90,[4],8 nM
same,half-life,[5],72 min
same,Vd,[6],3.9 L/kg
same,EC50,[7],3 nM
same,EC90,[7],8 nM
same,half-life,[8],61.2 min
same,Tmax,[9],15 min
same,Tmax,[10],1 h
same,Cmax,[11],22700 ng/mL
same,EC90,[12],> 10 µM
same,clearance,[13],277 mL/min/kg
same,clearance,[14],36 mL/min/kg
same,Vd,[15],1.9 L/kg
same,half-life,[16],168 min
same,half-life,[17],60 min
same,AUC(0-t) at 24 h,[18],1970 ng·h/mL
same,AUC(0-t) at 24 h,[19],906 ng·h/mL
same,AUC(0-t) at 24 h,[20],1440 ng·h/mL
same,bioavailability,[21],22%
same,inhibition,[22],100%
same,FC,[23],>1
same,Activity,[24],inactive
